MsrA inh – bovine MsrA inhibition; inhibition, % at 15.5 µM; hit rate 0.75% among 360,000; AID 651718; purified bovine MsrA, absorbance read-out; in the data active = inhibition above about 4.5%
bovine MsrA act – activates bovine MsrA enzyme; purified bovine MsrA, absorbance read-out; activation, % at 10.6 µM; hit rate 0.3% among 360,000; AID 602163; in the data active = activation above about 7.5%
AHR act – human AHR activation. P35869. AHR-responsive luciferase reporter cells, luminescence. activation, % at 5 µM. hit rate 2.5% among 320,000. AID 2796; in the data active = activation above about 47%
AI-2 QS mod – Vibrio harveyi AI-2 quorum sensing modulation; Vibrio harveyi JMH597 AI-2 luminescence/OD600 ratio, 9 h; hits give low values; strain lacks LuxN and CqsS sensors; 0 = neutral-control median; activity change, % at 7.5 µM; hit rate 0.4% among 300,000; in the data active = activity change below about -75%, passing the limit was not always enough;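 note: luminescence divided by OD600 gain over 9 h not by final OD600 alone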
TbMetRS inhib – Trypanosoma brucei MetRS inhibition; purified T. brucei MetRS, ATP depletion, Kinase-Glo luminescence; AID 624268; hit rate 0.4% among 360,000; inhibition, % at 11.9 µM;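 active = inhibition above a per-plate cutoff of the control wells' mean inhibition plus 3 SD, cut at about 5.5% in these data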
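Assay system: T. brucei methionyl-tRNA synthetase, purified | Medium: HEPES buffer with MgCl2, KCl, DTT, spermine, BSA, pyrophosphatase | Compound: 11.9 µM single point | Incubation: 15 min enzyme-compound preincubation, 2 h reaction, 10 min detection, 25 °C | Measured by: Kinase-Glo luciferase luminescence reporting remaining unconsumed ATP | Measure: % inhibition normalized to control-well medians | Replication: Singlicate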
HTR2A ag – agonists of mouse serotonin 5-HT2A receptor (HTR2A); P35363; hit rate 0.66% among 360,000; activation, % at 7.6 µM; CHO-K1 mHTR2A beta-arrestin complementation, luminescence; percent of 30 µM serotonin response;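 active = activation above a run cutoff, the mean activation of all tested compounds plus 3 SD, cut at about 14% in these data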
Numbers stand for hits; n = inactive; x = no result shown. The list is not random: actives were taken first. Their share in the collection is about 4.4%.

SMILES | MsrA inh | bovine MsrA act | AHR act | AI-2 QS mod | TbMetRS inhib | HTR2A ag
CCOC(=O)c1ccc(NC(=O)COc2ccc(CNCCO)cc2OCC)cc1 | n | n | n | n | n | n
Cc1ccc(Nc2nc(-c3cccnc3)cs2)cc1C | n | n | 54 | n | n | n
COc1ccccc1OCCNc1cc(N2CCCCC2)ccc1[N+](=O)[O-] | n | n | 69 | n | n | n
CCNC(=O)CSc1nnc(-c2cc(-c3ccc(Cl)cc3)nc3ccccc23)o1 | n | n | 50 | n | n | n
CCc1nc2ccc(C(=O)Nc3ccc(OC)c(OC)c3)cn2c1N(C)Cc1ccc(N(C)C)cc1 | n | n | x | x | n | n
O=S1(=O)CCSC[C@@H](CN2CCOCC2)N1 | n | x | x | x | x | x
O=C(OCC(=O)c1ccc[nH]1)c1cncc(Br)c1 | n | n | n | x | n | 15
O=C(NCCc1ccccc1)C1CCC(CNS(=O)(=O)c2ccc(F)cc2)CC1 (centres undefined) | n | n | n | n | n | n
COc1ccccc1C(=O)Nc1ccc(Oc2ncnc3sc(-c4ccccc4)cc23)cc1 | n | n | 79.7 | n | n | n
Cc1ccc(N=Nc2[nH]c3ccccc3c2O)cc1 | n | n | 77 | n | n | n
CCCC(=O)OC[C@H]1CN(C2CCCC2)S(=O)(=O)c2c(Oc3ccc(C(C)(C)C)cc3)cccc2O1 | n | x | x | x | x | x
COc1ccc(C)cc1NC(=O)C1CCCN(S(=O)(=O)c2ccc3c(c2)CCCN3C(C)=O)C1 (centres undefined) | n | n | n | n | n | n
Cc1ccccc1/C=N\NC(=O)c1ccccc1-n1cccc1 | n | n | 68 | n | n | n
O=C(COC(=O)c1cc(Cl)ccc1Cl)Nc1ccc2[nH]c(=O)[nH]c2c1 | n | n | n | n | n | n
O=C(Nc1ccc(Br)cc1F)c1sccc1-n1cccc1 | n | n | 103 | n | n | n
O=c1c2ccccc2sn1-c1nccs1 | n | 17 | x | n | n | n
Cc1cc2cc(C)c(NCCNC(=O)c3cccc(F)c3)nc2cc1C | n | n | 56 | n | n | n
CC(C)N1CCN(S(=O)(=O)c2ccccc2)c2ccccc21 | n | n | x | x | n | n
Cc1cc2c(c(=O)n1C1CC1)C(c1cccc(Cl)c1)C(C#N)=C(N)O2 (centres undefined) | n | n | n | n | 63 | n
COC(=O)c1cnn(-c2cc(Oc3cccc(C)c3)ncn2)c1N | n | n | n | -88 | n | n
c1ccc(SCc2nc3ccccc3[nH]2)cc1 | n | n | n | n | 6.5 | n
Nc1cc(Cl)ccc1N1CCCCC1 | n | n | n | n | n | n
Cc1cc(C)n2ncc(C(=O)Nc3ccc4c(c3)OCO4)c2n1 | n | n | 73 | n | n | n
C=CCN1C(=O)c2n[nH]c(COC)c2C1c1ccc(Br)cc1 (centres undefined) | n | x | x | x | x | x
Nc1[nH]c(C(=O)c2ccccc2)c(-c2ccccc2Br)c1C(=O)NCc1ccc(-c2ccccc2)cc1 | n | n | x | x | n | n
SMILES | MsrA inh | bovine MsrA act | AHR act | AI-2 QS mod | TbMetRS inhib | HTR2A ag
COc1cc2ccccc2cc1C(=O)Nc1nccs1 | n | n | 57 | n | n | n
Cc1nc(-c2ccccc2)sc1-c1n[nH]c(=S)n1C | n | n | 93 | n | n | n
COc1ccc(CC(=O)NNc2ncnc3c2cnn3-c2ccccc2)cc1 | n | n | 51 | n | n | n
COc1cc(C(=O)Nc2ccc(Oc3ncnc4sc(-c5ccccc5)cc34)cc2)cc(OC)c1OC | n | n | n | n | n | n
COc1c(CC=C(C)C)c(O)cc2oc(=O)c3c4ccc(O)cc4oc3c12 | x | n | n | n | n | n
CC1CCN(CCCNC(=O)C2CCN(S(=O)(=O)N3CCCCC3)CC2)CC1 | n | n | n | n | n | n
COc1cccc(NC(=O)c2ccccc2NC(=O)c2ccncc2)c1 | n | n | 55 | x | n | n
Cc1ccc(NC(=O)OCC(F)(F)C(F)F)cc1NC(=O)OCC(F)(F)C(F)F | n | n | 55 | n | n | n
O=C(CNc1ccccc1)c1ccc([N+](=O)[O-])cc1 | n | n | 63.4 | n | n | n
Nc1cccc2c1C(=O)N(CCOc1ccccc1F)C2=O | n | n | 76.6 | n | n | n
Cc1ccc(NC(=O)c2ccc(Cl)c(S(=O)(=O)NCc3ccco3)c2)c(O)c1 | n | n | 56 | x | n | n
C=CCSc1n[nH]c2nc3c(c(=O)n12)C1(CCCC1)Cc1ccccc1-3 | n | n | 59 | x | n | n
COc1ccc(/C=N/Nc2nc(-c3ccc(Cl)cc3)cc(C(F)(F)F)n2)c(OC)c1 | 4.6 | n | n | n | n | n
COc1cc(NC(=O)c2ccccc2F)c(OC)cc1NC(=O)CN1CCOCC1 | n | n | 51 | n | n | n
OCC1SC(O)C(O)C(O)C1O (centres undefined) | n | x | x | x | x | x
CCCCCCCCCCCCNC[C@@H]1CSCCS(=O)(=O)N1 | n | x | x | x | x | x
c1coc(-c2nnc(SCc3nc4ccccc4[nH]3)o2)c1 | x | n | 49.2 | n | n | n
O=C(CNC(=O)c1cccs1)c1ccc([N+](=O)[O-])cc1 | n | n | 77.8 | n | n | n
Cc1cc(C)c(NC(=O)CCCCCNC2CCCCC2)c(C)c1 | n | n | x | n | n | n
Cc1ccc(NC(=O)CCCCCN2C(=O)[C@@H]3Cc4ccccc4CN3C2=O)c(Cl)c1 | n | n | n | n | n | n
O=C1Nc2ccccc2/C1=C/C(=O)c1cccs1 | n | n | 118 | n | n | n
CC(=O)Nc1ccc(S(=O)(=O)NCCSCc2ccc(Cl)cc2Cl)cc1 | n | n | n | n | 13 | n
Cc1nc2sc(-c3ccccc3)cc2c(=O)[nH]1 | n | n | n | n | n | n
O=S(=O)(Cc1ccccc1)CS(=O)(=O)Cc1ccccc1 | n | n | x | x | n | n
COc1ccc(C(N)=O)cc1NC(=O)c1cccc(F)c1 | n | n | 61 | n | n | n
SMILES | MsrA inh | bovine MsrA act | AHR act | AI-2 QS mod | TbMetRS inhib | HTR2A ag
O=C(CN1CCN(C(=O)c2cccc(S(=O)(=O)N3CCCC3)c2)CC1)Nc1ccc(F)cc1 | n | n | n | x | n | n
Cn1c(=O)c2cc(NC(=O)NCc3ccccc3)ccc2n1C/C=C/c1ccccc1 | n | n | x | x | n | n
O=C(Nc1ccccc1)Nc1ccc(Br)c(Cl)c1 | n | n | 67 | n | n | n
CCOc1ccc(C(=O)Cc2ccccc2)cc1 | n | n | x | x | n | n
CC(=O)c1cccc(NC(=O)c2c(F)c(F)c(F)c(F)c2F)c1 | n | n | n | n | n | n
CC(C)n1c(/C=C/c2ccccc2)nc2ccccc21 | n | n | 57 | n | n | n
CCOC(=O)C1CSCCS(=O)(=O)N1Cc1ccc(C)cc1 (centres undefined) | n | x | x | x | x | x
CCOC(=O)c1[nH]c(C)c(C(=O)Nc2ccc3c(c2)OCCO3)c1C | n | n | n | n | n | n
COc1ccc(C(=O)c2coc3c2C(=O)C(=O)c2ccccc2-3)cc1 | n | n | n | -91.6 | n | n

Bioassay records: PubChem BioAssay, several laboratories
